Data reported in ChEMBL document CHEMBL1140219, “Activation of p16 gene silenced by DNA methylation in cancer cells by phosphoramidate derivatives of 2'-deoxyzebularine” (2008).
Activity calls are given as the source filed them. The rule behind the calls is not given here.

How the values were obtained:
CFPAC-1 [1] = test: Induction of p16 gene expression in human Cf-Pac-1 cells at 100 uM after 8 days by real time PCR; format: functional, cell-based
Procedure, shortened: (§1)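 Cf-Pac-1 cells in IMDM/10% FCS were seeded 3×10^5/dish and treated continuously for 8 days from 24 hr after seeding. Medium and drug were refreshed every 2–3 days, with 100 μM thymidine, lower thymidine, or 100 μM uridine added. Total RNA (5 μg) was reverse transcribed with MMLV RT and random primers. p16 mRNA was measured by real-time RT-PCR and normalized to GAPDH.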

T-24 [2] = test: Induction of p16 gene expression in human T24 cells at 1 uM after 8 days by real time PCR; format: functional, cell-based
Procedure, shortened: (§2)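 T24 or HCT15 cells were treated continuously for 8 days at 1, 10 or 100 μM, with or without 100 μM thymidine. Drug and medium were renewed every 2–3 days. T24 cells were grown in McCoy's 5A with 10% FCS. Total RNA (5 μg) was reverse transcribed with random primers. p16 mRNA was measured by real-time RT-PCR and normalized to GAPDH.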

CFPAC-1 [3] = test: Induction of p16 gene expression in human Cf-Pac-1 cells at 10 uM after 8 days by real time PCR; format: functional, cell-based; procedure, shortened: as §1
CFPAC-1 [4] = test: Induction of p16 gene expression in human Cf-Pac-1 cells at 1 uM after 8 days by real time PCR; format: functional, cell-based; procedure, shortened: as §1
T-24 [5] = test: Induction of p16 gene expression in human T24 cells at 10 uM after 8 days by real time PCR; format: functional, cell-based; procedure, shortened: as §2
CFPAC-1 [6] = test: Induction of p16 gene expression in human Cf-Pac-1 cells after 8 days by real time PCR in presence of 1 to 2 mM thymidine; format: functional, cell-based
T-24 [7] = test: Induction of p16 gene expression in human T24 cells at 100 uM after 8 days by real time PCR; format: functional, cell-based; procedure, shortened: as §2
T-24 [8] = test: Induction of p16 gene expression in human T24 cells after 8 days by real time PCR in presence of […]; format: functional, cell-based; procedure, shortened: as §2
HCT-15 = test: Induction of p16 gene expression in human HCT15 cells at 100 uM after 8 days by real time PCR in presence of […] thymidine; format: functional, cell-based; procedure, shortened: as §2
CFPAC-1 [9] = test: Cytotoxicity against human Cf-Pac-1 cells assessed as increase in cell population doubling time at 100 uM after 8 days in presence of 100 uM thymidine; format: functional
Procedure, shortened: (§3)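 Cf-Pac-1 cells grown in IMDM with 10% heat-inactivated FCS at 37°C, 5% CO2. Seeded 3×10^5 cells/10cm dish and treated 24 hr later. Medium and drug were renewed every 2–3 days. Cells were counted by Coulter counter every 2–3 days, with two plates averaged. Population doublings = log(harvested/seeded)/log2. Result is % increase in doubling time over untreated cells.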

CFPAC-1 [10] = test: Induction of hypomethylation at repeat sequence D4Z4 in human Cf-Pac-1 cells at 100 uM after 8 days by quantitative Ms-SNuPE in presence of 100 uM thymidine; format: functional, cell-based
Procedure, shortened: (§4)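 Cf-Pac-1 cells were treated with continuous redosing and received 100 μM thymidine. Genomic DNA (4 μg) was bisulfite-treated and then PCR-amplified: 94°C 3 min, then 40 cycles of 94°C/annealing/72°C, 45 s each. Annealing was 65°C for p16, 53°C for MAGEA1 and 58°C for D4Z4. Ms-SNuPE primer extension was 94°C 1 min, 50°C 30 s, 72°C 20 s.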

CFPAC-1 [11] = test: Induction of p16 gene expression in human Cf-Pac-1 cells at 100 uM by real time PCR in presence of […]; format: functional, cell-based; procedure, shortened: as §1
CFPAC-1 [12] = test: Induction of hypomethylation at CPG-poor promoter region of MAGEA1 gene in human Cf-Pac-1 cells at 100 uM after 8 days by quantitative Ms-SNuPE in presence of 100 uM thymidine; format: functional, cell-based; procedure, shortened: as §4
CFPAC-1 [13] = test: Induction of p16 gene expression in human Cf-Pac-1 cells at 10 uM by real time PCR in presence of […]; format: functional, cell-based; procedure, shortened: as §1
CFPAC-1 [14] = test: Cytotoxicity against human Cf-Pac-1 cells assessed as increase in cell population doubling time at 10 uM after 8 days in presence of 100 uM thymidine; format: functional; procedure, shortened: as §3
CFPAC-1 [15] = test: Induction of hypomethylation at CPG-rich region of p16 in human Cf-Pac-1 cells at 100 uM after 8 days by quantitative Ms-SNuPE in presence of 100 uM thymidine; format: functional, cell-based; procedure, shortened: as §4
CFPAC-1 [16] = test: Cytotoxicity against human Cf-Pac-1 cells assessed as increase in cell population doubling time at 1 uM after 8 days in presence of 100 uM thymidine; format: functional; procedure, shortened: as §3
CFPAC-1 [17] = test: Induction of hypomethylation at CPG-poor promoter region of MAGEA1 gene in human Cf-Pac-1 cells at 10 uM after 8 days by quantitative Ms-SNuPE in presence of 100 uM thymidine; format: functional, cell-based; procedure, shortened: as §4
CFPAC-1 [18] = test: Induction of hypomethylation at CPG-rich region of p16 in human Cf-Pac-1 cells at 10 uM after 8 days by quantitative Ms-SNuPE in presence of 100 uM thymidine; format: functional, cell-based; procedure, shortened: as §4
CFPAC-1 [19] = test: Induction of hypomethylation at repeat sequence D4Z4 in human Cf-Pac-1 cells at 10 uM after 8 days by quantitative Ms-SNuPE in presence of 100 uM thymidine; format: functional, cell-based; procedure, shortened: as §4

| SMILES | Activity (CFPAC-1 [1]) | Activity (T-24 [2]) | Activity (CFPAC-1 [3]) | Activity (CFPAC-1 [4]) | Activity (T-24 [5]) | Activity (CFPAC-1 [6]) | Activity (T-24 [7]) | Activity (T-24 [8]) | Activity (HCT-15) | Activity (CFPAC-1 [9]) | Activity (CFPAC-1 [10]) | Activity (CFPAC-1 [11]) | Activity (CFPAC-1 [12]) | Activity (CFPAC-1 [13]) | Activity (CFPAC-1 [14]) [%] | Activity (CFPAC-1 [15]) | Activity (CFPAC-1 [16]) [%] | Activity (CFPAC-1 [17]) | Activity (CFPAC-1 [18]) | Activity (CFPAC-1 [19]) |
| --- | --- | --- | --- | --- | --- | --- | --- | --- | --- | --- | --- | --- | --- | --- | --- | --- | --- | --- | --- | --- |
| CCOC(=O)[C@H](C)NP(=O)(OC[C@H]1O[C@@H](n2cccnc2=O)C[C@@H]1OP(=O)(N[C@@H](C)C(=O)OCC)Oc1ccc(Cl)cc1)Oc1ccc(Cl)cc1 (stereo partly specified) | inactive | inactive | inactive | inactive | inactive | inactive | inactive | inactive |  |  |  |  |  |  |  |  |  |  |  |  |
| O=c1ncccn1[C@@H]1O[C@H](CO)[C@@H](O)[C@H]1O [ZEBULARINE] |  |  |  |  |  |  |  |  | Active | 103% |  |  |  |  |  |  |  |  |  |  |
| CC(C)(NP(=O)(OC[C@H]1O[C@@H](n2cccnc2=O)C[C@@H]1O)Oc1cccc2ccccc12)C(=O)OCc1ccccc1 (stereo partly specified) | inactive | inactive | inactive | inactive | inactive | inactive | inactive | inactive |  | 23% | Active | Active | Active | Active | 36 | Active |  |  |  |  |
| CC(C)(NP(=O)(OC[C@H]1O[C@@H](n2cccnc2=O)C[C@@H]1OP(=O)(NC(C)(C)C(=O)OCc1ccccc1)Oc1ccccc1)Oc1ccccc1)C(=O)OCc1ccccc1 (stereo partly specified) | inactive | inactive | inactive | inactive | inactive | inactive | inactive | inactive |  |  |  |  |  |  |  |  |  |  |  |  |
| Cc1cn([C@H]2C[C@H](O)[C@@H](CO)O2)c(=O)[nH]c1=O [DOXRIBTIMINE] |  |  |  |  |  |  |  |  |  | 0% |  |  |  |  |  |  |  |  |  |  |
| C[C@H](NP(=O)(OC[C@H]1O[C@@H](n2cccnc2=O)[C@@H](F)[C@@H]1O)Oc1ccccc1)C(=O)OCc1ccccc1 (stereo partly specified) | inactive | inactive | inactive | inactive | inactive | inactive | inactive |  |  |  |  |  |  |  |  |  |  |  |  |  |
| CC(C)(NP(=O)(OC[C@H]1O[C@@H](n2cccnc2=O)C[C@@H]1O)Oc1ccccc1)C(=O)OCc1ccccc1 (stereo partly specified) | inactive | inactive | inactive | inactive | inactive | inactive | inactive | inactive |  |  |  |  |  |  |  |  |  |  |  |  |
| C[C@H](NP(=O)(OC[C@H]1O[C@@H](n2cccnc2=O)C[C@@H]1O)Oc1ccccc1)C(=O)OCc1ccccc1 (stereo partly specified) | inactive | inactive | inactive | inactive | inactive | inactive | inactive |  |  |  |  |  |  |  |  |  |  |  |  |  |
| COC(=O)[C@H](C)NP(=O)(OC[C@H]1O[C@@H](n2cccnc2=O)[C@@H](F)[C@@H]1O)Oc1ccccc1 (stereo partly specified) | inactive | inactive | inactive | inactive | inactive | inactive | inactive |  |  |  |  |  |  |  |  |  |  |  |  |  |
| COC(=O)[C@H](C)NP(=O)(OC[C@H]1O[C@@H](n2cccnc2=O)C[C@@H]1O)Oc1ccccc1 (stereo partly specified) | inactive | inactive | inactive | inactive | inactive | inactive | inactive |  |  |  |  |  |  |  |  |  |  |  |  |  |
| CCOC(=O)C(C)(C)NP(=O)(OC[C@H]1O[C@@H](n2cccnc2=O)C[C@@H]1O)Oc1cccc2ccccc12 (stereo partly specified) | inactive | inactive | inactive | inactive | inactive | inactive | inactive | inactive |  |  | Active | Active | Active | Active | 81 | Active | 58 |  |  |  |
| CCOC(=O)[C@H](C)NP(=O)(OC[C@H]1O[C@@H](n2cccnc2=O)C[C@@H]1O)Oc1ccc(Cl)cc1 (stereo partly specified) | inactive | inactive | inactive | inactive | inactive | inactive | inactive | inactive |  |  |  |  |  |  |  |  |  |  |  |  |
| CCOC(=O)C(C)(C)NP(=O)(OC[C@H]1O[C@@H](n2cccnc2=O)C[C@@H]1OP(=O)(NC(C)(C)C(=O)OCC)Oc1cccc2ccccc12)Oc1cccc2ccccc12 (stereo partly specified) | inactive | inactive | inactive | inactive | inactive | inactive | inactive | inactive |  | Active |  |  |  | Active |  |  |  | Active | Active | Active |
